According to PMC6146380 (Acta Pharmaceutica Sinica. B, 2018):
Counter-ions that a name gives are not always drawn. Like-named read-outs stand apart in the source and are kept apart here.

Experiments:
A549 cells [1] = test: MTT cytotoxicity assay; type: cell-based, human; details: read-out: IC50 (in vitro cytotoxicity)
Procedure, shortened: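 A549 cells seeded at 5 × 10³/well in DMEM with 10% FBS and antibiotics, preincubated 24 h at 37 °C, 5% CO₂. Test drug in PBS added at various concentrations for 48 h; untreated controls received fresh medium. MTT (5 mg/mL stock) added for 4 h, formazan dissolved in DMSO, absorbance read at 490 nm. Triplicate measurements.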

A549 cells [2] = test: Cellular uptake of FITC-labeled peptides by flow cytometry, A549; type: cell-based, human; details: 5 × 10^−6 mol/L, 4 h
Procedure, shortened: (§1)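 Cells grown in DMEM with 10% FBS at 37 °C, 5% CO₂. Seeded at 8 × 10⁴ cells/well and incubated overnight. FITC-labeled peptides (N-terminal Cys–maleimide-FITC) added at a final 5 × 10⁻⁶ mol/L for 4 h. Cells then trypsinized, centrifuged, resuspended in PBS and analysed by flow cytometry. Fluorescence signal compared between labeled peptides.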

HUVEC = test: Cellular uptake of FITC-labeled peptides by flow cytometry, HUVEC; type: cell-based, human; details: 5 × 10^−6 mol/L, 4 h
Procedure, shortened: as §1

C6 cells = test: Cellular uptake of FITC-labeled peptides by flow cytometry, C6; type: cell-based, rat; details: 5 × 10^−6 mol/L, 4 h
Procedure, shortened: as §1

U87 cells = test: Cellular uptake of FITC-labeled peptides by flow cytometry, U87; type: cell-based, human; details: 5 × 10^−6 mol/L, 4 h
Procedure, shortened: as §1

`N.N.O=C([O-])C1(C(=O)[O-])CCC1.[Pt+2]` [carboplatin] was tested, and the IC50 (A549 cells [1]; A549 cells, MTT assay, 48 h treatment, triplicate) was 138 µM.
`Nc1ccn([C@@H]2O[C@H](CO)[C@@H](O)C2(F)F)c(=O)n1` [gemcitabine, Gemcitabine hydrochloride] was tested, and the IC50 (A549 cells [1]; Homo sapiens, A549, 48 h) was 4.83 µM.
With FITC-D(CRGERPPR) the “FITC-positive ratio, times higher than that of FITC-CRGERPPR” value (A549 cells [2]) was 1.6 times, the “FITC-positive ratio, times higher than that of FITC-D(CRPPREGR)” value (A549 cells [2]) was 1.3 times and the “mean fluorescent intensity, times higher than that of FITC-CRGERPPR” value (from here on “mean fluorescent intensity … of FITC-CRGERPPR”) (HUVEC) was roughly 13.1 times. The “mean fluorescent intensity, times higher than that of FITC-D(CRPPREGR)” value (HUVEC) was 5.7 times, the “mean fluorescent intensity, times higher than FITC-D(CRPPREGR)” value (C6 cells) was 2.9 times and the “mean fluorescent intensity … of FITC-CRGERPPR” value (C6 cells) was 5.4 times. For the same compound, the “mean fluorescent intensity, times higher than FITC-D(CRPPREGR)” value (U87 cells) was 3.5 times and the “mean fluorescent intensity … of FITC-CRGERPPR” value (U87 cells) was 3.3 times.
